PAFAH1B3 inh: PAFAH1B3 enzyme inhibitors, primary screen, biochemical, fluorescence polarization, human | recombinant PAFAH1B3, FP-rhodamine probe | inhibition, % at 3.39 µM | actives 0.28% (n = 340,000) | Platelet-activating factor acetylhydrolase IB subunit alpha1 (Homo sapiens), Q15102;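 active = inhibition above the screen-wide average of all tested compounds plus 3 SD, cut at about 25% in these data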
Target sequence (Q15102 whole entry, looked up): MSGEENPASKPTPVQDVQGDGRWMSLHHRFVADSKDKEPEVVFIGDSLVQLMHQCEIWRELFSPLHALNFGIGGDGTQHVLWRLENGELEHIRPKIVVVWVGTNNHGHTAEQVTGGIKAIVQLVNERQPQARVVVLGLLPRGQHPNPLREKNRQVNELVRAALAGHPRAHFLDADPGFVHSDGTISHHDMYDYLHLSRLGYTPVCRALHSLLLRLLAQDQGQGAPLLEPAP
IMP-1 inhibitor: IMP-1 metallo-beta-lactamase inhibitors, primary screen, biochemical, epi-absorbance readout, Pseudomonas aeruginosa enzyme | inhibition, % at 5.6 µM | purified IMP-1, nitrocefin hydrolysis, epi-absorbance fluorescence | metallo-beta-lactamase IMP-1 (Pseudomonas aeruginosa) | actives 0.45% (n = 290,000);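 active = inhibition above the mean plus 3 SD of all compounds in the same screening run, cut at about 4.5% in these data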
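System: Purified IMP-1 | Read-out basis: Percent enzyme inhibition | Controls: IMP-1 with DMSO as 0%, enzyme-free DMSO as 100% | Replicates: One well per compound | Doses: 5.6 µM nominal single concentration | Detection: Epi-absorbance fluorescence, 480 nm excitation, 530 nm emission | Incubation: 25 °C, 15 min preincubation, 25 min reaction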
VIM-2 inhibitor: VIM-2 metallo-beta-lactamase inhibitors, primary screen, biochemical, epi-absorbance readout, Pseudomonas aeruginosa enzyme; inhibition, % at 5.6 µM; purified VIM-2, nitrocefin hydrolysis, epi-absorbance fluorescence; actives 0.89% (n = 290,000);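 active = inhibition above the mean of all tested compounds plus 3 SD, cutoff set per screening run, cut at about 7.5% in these data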;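 note: red hydrolysis product quenches plate fluorescence so inhibitors raise well fluorescence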
PAFAH1B2 FP inh: PAFAH1B2 enzyme inhibitors, primary screen, biochemical, fluorescence polarization, human. recombinant PAFAH1B2, FP-rhodamine activity probe. inhibition, % at 3.39 µM. actives 1.2% (n = 340,000);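 active = inhibition above the mean of all tested compounds plus 3 SD, cut at about 24% in these data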
Target sequence (P68402 whole entry, looked up): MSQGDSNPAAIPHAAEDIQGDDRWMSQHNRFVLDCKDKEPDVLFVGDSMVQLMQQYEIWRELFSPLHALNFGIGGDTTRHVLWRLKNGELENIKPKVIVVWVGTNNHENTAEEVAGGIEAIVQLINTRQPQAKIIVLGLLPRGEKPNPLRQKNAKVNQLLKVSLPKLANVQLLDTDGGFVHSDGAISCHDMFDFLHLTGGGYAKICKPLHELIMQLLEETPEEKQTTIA
PAFAH2 inh: PAFAH2 enzyme inhibitors, primary screen, biochemical, fluorescence polarization, human; AID 492956, 2010; inhibition, % at 3.39 µM; actives 0.99% (n = 340,000); Platelet-activating factor acetylhydrolase 2, cytoplasmic (Homo sapiens), Q99487; recombinant PAFAH2, FP-rhodamine activity probe;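 active = inhibition above the mean over all tested compounds plus 3 SD, cut at about 30% in these data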;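 note: inhibitors block probe labeling of enzyme so polarization drops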
pPAFAH inh: pPAFAH enzyme inhibitors, primary screen, biochemical, fluorescence polarization, human; recombinant pPAFAH, FP-rhodamine probe fluorescence polarization; inhibition, % at 3.39 µM; actives 1.5% (n = 330,000);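 active = inhibition above the mean inhibition across the screen plus 3 SD, cut at about 25% in these data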;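 note: inhibitors block binding of the rhodamine activity-based probe so polarization drops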
PAFAH2 FP conf: PAFAH2 enzyme inhibitors, confirmation, biochemical, fluorescence polarization, human. shares compounds with PAFAH2 inh. recombinant PAFAH2, FP-rhodamine activity probe. inhibition, % at 3.39 µM. actives 65% (n = 2,300);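 active = mean inhibition over three repeats above a set limit taken from the earlier primary screen, cut at about 30% in these data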;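 note: inhibitor blocks binding of rhodamine activity probe so polarization falls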
Numbers stand for hits; . = inactive; / = no result given. Hits are enriched below; roughly 3.6% of the tested compounds scored in any of these assays.

SMILES	PAFAH1B3 inh	IMP-1 inhibitor	VIM-2 inhibitor	PAFAH1B2 FP inh	PAFAH2 inh	pPAFAH inh	PAFAH2 FP conf
O=C(COC(=O)c1cccc(Br)c1)NCCc1ccccc1	.	.	.	.	.	.	/
CC(C)(C)c1ccc(C(=O)OCC(=O)NC2CC2)cc1	.	/	/	.	73	/	66
CNS(=O)(=O)c1cccc(C(=O)OCC(=O)NC2CCCC(C)C2C)c1 (configuration not stated)	.	/	/	.	63	.	49
NC(=O)C1CC(=O)N(c2ccc(OCC(=O)N3CCCC3)cc2)C1 (configuration not stated)	.	/	/	.	57	/	48
CCN(CC)S(=O)(=O)c1cccc(NC(=O)COC(=O)/C=C/c2ccco2)c1	.	.	.	.	33	.	.
Cc1ccccc1OCC(=O)NCC(c1cccs1)N1CCOCC1 (configuration not stated)	.	/	/	.	.	.	/
O=C(CSCC(=O)N1CCCCC1)Nc1nc(-c2ccccc2)c(-c2ccccc2)s1	.	.	.	.	.	.	/
Cc1cccc(C)c1NC(=O)COC(=O)c1ccc(N2CCCC2)c([N+](=O)[O-])c1	.	.	.	.	63	.	59
Cc1ccc(NC(=O)COC(=O)/C=C/c2cccc(Cl)c2)cc1S(=O)(=O)N1CCOCC1	.	.	.	.	60	.	50
Cc1ccc(NC(=O)COC(=O)CSC(=S)N2CCOCC2)cc1	.	.	.	.	.	.	/
Cc1ccc(NC(=O)COC(=O)c2ccc(Cl)cc2)cc1S(=O)(=O)N(C)C	.	.	.	.	61	.	56
CCS(=O)c1ccccc1C(=O)OCC(=O)Nc1ccc2ccccc2c1 (configuration not stated)	.	/	/	.	70	.	67
C=CCn1c(SCC(=O)N2CCOCC2)nc2scc(-c3ccco3)c2c1=O	.	.	.	.	.	.	/
O=C(CSCc1cc(=O)[nH][nH]1)Nc1ccc(F)cc1	.	.	.	.	.	.	/
Cc1ccc(NC(=O)COC(=O)/C=C/c2ccco2)cc1S(=O)(=O)N(C)C	.	.	.	.	70	.	77
COc1ccc(C)cc1N(C(=O)c1ccc(C#N)cc1)C1=NC(C)(C)CS1	.	.	.	.	.	.	/
O=C(COC(=O)/C=C/c1ccco1)Nc1cccc([N+](=O)[O-])c1	.	.	.	.	84	.	85
CCN(CC)S(=O)(=O)c1ccc(N2CCc3cc(OC)c(OC)cc3C2)nc1	.	.	.	.	.	.	/
CC(C)(C)NC(=O)COC(=O)c1ccc(O)cc1	.	.	.	.	64	.	53
O=C(COC(=O)/C=C/c1ccc(F)cc1)Nc1cccc(S(=O)(=O)N2CCCC2)c1	.	.	.	.	53	.	44
O=C(COC(=O)/C=C/c1ccc(C(F)(F)F)cc1)NCC1CCCCC1	.	/	/	.	30	.	.
CCOC(=O)C1=C(C)Nc2ccccc2N=C1NC(=O)c1oc2ccccc2c1COC	.	/	/	.	.	.	/
Cc1nc2ccccn2c1-c1csc(Nc2cccc(C(=O)O)c2)n1	.	.	.	.	.	.	/
Cc1ccc(C(=O)OCC(=O)Nc2ccc3c(c2)OCO3)o1	.	.	.	.	62	.	60
O=C(COC(=O)c1ccc(O)cc1)c1ccc2c(c1)OCCO2	.	/	/	.	.	/	/
SMILES	PAFAH1B3 inh	IMP-1 inhibitor	VIM-2 inhibitor	PAFAH1B2 FP inh	PAFAH2 inh	pPAFAH inh	PAFAH2 FP conf
Cc1oc2cc3oc(=O)c(CCC(=O)N(C)CC(=O)O)c(C)c3cc2c1C	.	.	.	.	.	.	/
CCCCc1c(C)c(C#N)c2[nH]c3ccccc3n2c1=O	.	.	.	.	.	.	/
CC1CCCCC1NC(=O)COC(=O)/C=C/c1ccco1 (configuration not stated)	.	/	/	.	84	.	74
Cn1c(-c2ccc3c(c2)OCO3)cc(=O)c2ccccc21	.	.	.	.	.	.	/
COc1ccc(/C=C/C(=O)OCC(=O)NC(=O)NC(C)(C)C)cc1	.	.	.	.	38	.	.
O=C(COC(=O)c1cccs1)NCC1CCCO1 (configuration not stated)	.	.	.	.	35	.	.

Compound activity as filed in PubChem BioAssay.
